UCH37 DUB inh: inhibitors of human deubiquitinating enzyme UCH37; Q9Y5K5; purified proteasome/UCH37, Ub-AMC cleavage fluorescence; inhibition, % (concentration not given with the values); 330,000 tested, 0.33% active; AID 588478;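 active means mean inhibition over replicate wells above about 20%, limit read from the data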;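 further: 0% = compound-free wells with enzyme and 100% = wells lacking proteasome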
Target sequence (Q9Y5K5 whole entry, looked up): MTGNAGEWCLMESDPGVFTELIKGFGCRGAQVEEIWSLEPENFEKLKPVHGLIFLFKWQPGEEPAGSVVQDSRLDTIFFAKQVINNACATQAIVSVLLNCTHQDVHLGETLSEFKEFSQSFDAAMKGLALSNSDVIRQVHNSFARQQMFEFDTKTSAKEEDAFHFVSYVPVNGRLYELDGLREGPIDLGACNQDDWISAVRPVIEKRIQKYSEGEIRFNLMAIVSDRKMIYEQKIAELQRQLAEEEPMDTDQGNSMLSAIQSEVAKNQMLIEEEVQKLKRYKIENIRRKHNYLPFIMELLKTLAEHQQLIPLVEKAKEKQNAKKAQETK
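Material: human UCH37 enzyme supplied as purified proteasome complex / Amount: 0.15 nM proteasome as dispensed / Buffer or medium: pH 7.4 Tris-HCl (50 mM) with ovalbumin, ATP-MgCl2, DTT / Times: preincubation 30 min, reaction 25 min, room temperature / Technique: AMC fluorescence from Ub-AMC cleavage, excitation 355 nm, emission 460 nm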
Calb FLC: affects C. albicans growth with fluconazole | C. albicans CaCi-2 + fluconazole, Alamar Blue growth, 48 h | growth inhibition, % (concentration not given with the values) | 300,000 tested, 0.57% active;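 active means growth inhibition above about 58% in most replicates, limit read from the data, passing the limit was not always enough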;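 further: all wells also contain fluconazole at 8 µg/ml as a sub-toxic cotreatment; 0% = median of DMSO wells and 100% = median of geldanamycin control wells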
ATG4B inh: ATG4B (human) cysteine protease inhibition. AID 504462. inhibition, % at 8.33 µM. 340,000 tested, 0.51% active. Q9Y4P1. ATG4B cleavage of LC3-PLA2, NBD-HPC fluorescence, 1 h; in the data active means inhibition above about 40%
NALP1 yeast inh: NALP1 inhibition; S. cerevisiae NALP1/ASC/caspase-1 growth, X-gal OD620, 72 h; inhibition, % at 10 µM; 280,000 tested, 0.61% active; AID 2071; in the data active means inhibition mostly above about 24%, no sharp cut-off; inactive means mostly below about 32%
NALP3 yeast inh: NALP3 inhibition in yeast. Yeast reconstituted NLRP3/ASC/caspase-1, beta-gal luminescence, 24 h. inhibition, % at 10 µM. 330,000 tested, 0.39% active;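 active means inhibition of 50% or more; inactive means inhibition below 50%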;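 further: plate controls were induced DMSO wells for no effect and uninduced yeast grown without galactose for full effect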
ALR inh: inhibitors of human sulfhydryl oxidase ALR; purified ALR, DTT oxidation, H2O2 HRP-luminol luminescence; 290,000 tested, 3.8% active; inhibition, % (no concentration beside the values); P55789;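 active means mean replicate inhibition above about 79%, with every replicate also reaching it, limit read from the data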
Target sequence (P55789 whole entry, looked up): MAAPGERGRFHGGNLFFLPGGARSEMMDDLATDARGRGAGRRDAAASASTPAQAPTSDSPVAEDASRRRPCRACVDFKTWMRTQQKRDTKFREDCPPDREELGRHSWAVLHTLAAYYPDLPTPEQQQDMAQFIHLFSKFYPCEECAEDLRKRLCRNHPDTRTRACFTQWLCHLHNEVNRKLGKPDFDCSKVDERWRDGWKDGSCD
* hit, by the source's call; ? = inconclusive; · = no result shown. The list is not random: actives were taken first. Their share in the collection is about 4.8%.

SMILES	UCH37 DUB inh	Calb FLC	ATG4B inh	NALP1 yeast inh	NALP3 yeast inh	ALR inh
COc1cc(/C=C2\SC(=O)NC2=O)ccc1Oc1ccc([N+](=O)[O-])cn1	9.2	24.6	11.8	6.2	15.2	97.5*
CCN(CC)c1ccc(C=Nn2c(C)cc(C)cc2=O)cc1	-25.0	·	·	·	·	·
CCOc1ccc(NC(=S)Nc2ccc3nsnc3c2)cc1	13.9	1.6	14.4	21.9	14.4	14.5
COc1cc(/C=C2/C(=O)NN(c3ccc(Cl)cc3)C2=O)cc(OC)c1O	6.0	90.2*	-4.6	3.5	13.8	18.7
CC(CC(=O)Nc1cccc(C(F)(F)F)c1)=NNC(=O)C(=O)NCC(C)C	3.9	·	·	·	·	·
O=C(c1cccnc1)N1CCCC(Nc2ccc(F)cc2)C1 (centres undefined)	1.3	-0.2	9.4	15.6	14.1	52.6
O=C(Cc1cnn(-c2ccccc2)c1)c1ccc(O)c(O)c1O	8.3	?	-2.6	-1.7	13.2	99.5*
COc1cccc(-c2nnc(NC(=O)c3ccco3)s2)c1	3.1	30.1	-0.7	16.5	20.6	-3.3
COc1cccc(/C=N/NC(=O)CNC(=O)c2cccnc2)c1O	·	-2.6	8.3	-5.8	8.7	91.9*
O=C(N/N=C/c1ccc(O)c(Br)c1)c1cc2c(ccc3ccccc32)o1	·	-5.0	-10.8	12.7	-0.7	-9.7
CC(C)c1cc(C(N)=O)c(NC(=O)C2CCC2)s1	6.7	2.9	4.6	·	12.5	97.5*
CCc1ccc(NC(=O)C(=O)NN=C(C)CC(=O)NCCOC)cc1	-1.3	·	·	·	·	·
CCC(=NNC(=O)OC)c1ccc(OC(F)F)cc1	2.8	·	·	·	·	·
O=C(NNC(=S)Nc1ccc(Br)cc1)c1ccccc1Br	1.2	64.7	5.4	4.7	28.6	98.5*
CCOC(=O)C(=NO)C(C)=NNC(=O)C(=O)Nc1ccc(Cl)cc1	4.4	·	·	·	·	·
Cc1ccc(CN2CCSc3ccc(C(=O)NCc4ccccn4)cc32)cc1	-366.3	?	8.8	5.3	24.1	97.8*
C/C(C=NNC(=O)Cn1cncn1)=C/c1ccc(C(C)C)cc1	23.3*	·	·	·	·	·
CC(=O)c1c(C)nc(-c2cccc([N+](=O)[O-])c2)n1O	4.0	75.9*	-0.8	-20.7	-9.4	50.6
CC1=C(C(N)=O)C(c2ccc(C)o2)C(C(N)=O)=C(C)N1	4.3	70.8*	-2.6	22.7	2.3	0.9
COc1cccc(C=NNC(=O)CNC(=O)c2ccncc2)c1O	2.2	·	·	·	·	·
Cc1ccc(C=NNC(=O)Cc2cccs2)o1	2.1	·	·	·	·	·
CC(NC(=O)CSc1nc2ccc(N)cc2s1)c1ccccc1 (centres undefined)	1.3	-26.4	1.7	2.0	19.0	95.8*
Clc1ccc2c(N/N=C/c3ccc(Br)cc3)ccnc2c1	·	3.9	31.1	53.6*	·	-44.6
COc1ccc(CNc2ccc3cn[nH]c3c2)c(OC)c1OC	21.7*	25.9	-13.0	7.9	-1.7	·
Cc1ccc(-c2[nH]c(-c3ccc(C(=O)O)cc3)nc2-c2ccccc2)cc1	·	1.4	30.3	12.8	-75.0	99.3*
SMILES	UCH37 DUB inh	Calb FLC	ATG4B inh	NALP1 yeast inh	NALP3 yeast inh	ALR inh
COc1cc(C=NNc2ccc(C(F)(F)F)cn2)ccc1O	5.7	·	·	·	·	·
O=C(NN=Cc1cccn1-c1ccc([N+](=O)[O-])cc1)C(O)c1ccccc1 (centres undefined)	11.1	·	·	·	·	·
Cc1c(N2C(=O)CSC2c2ccc([N+](=O)[O-])cc2)c(=O)n(-c2ccccc2)n1C (centres undefined)	3.1	-3.5	-4.2	12.7	7.2	·
COCCNC(=S)NCc1ccc2[nH]c3c(c2c1)CCCC3	3.8	-5.5	-9.2	5.7	27.5	94.1*
Cc1ccc(NC(=O)/C=C\C(=O)NCC(=O)O)cc1C	1.4	-5.9	-9.9	56.9*	5.1	0.0
NC(=S)NN=C1CCSc2ccc3ccccc3c21	2.8	·	·	·	·	·
Cc1nc(SCC(=O)c2ccc(F)cc2)c([N+](=O)[O-])[nH]1	1.4	0.6	0.7	7.1	6.4	93.3*
COc1cccc(-c2nc(CS(=O)CC(=O)NC3CC3)c(C)o2)c1 (centres undefined)	3.9	-5.0	2.8	-20.4	15.7	99.1*
Cc1ccc(Oc2ccc(NC(=O)c3ccco3)cc2)cc1	2.5	-1.3	10.6	19.4	13.9	-7.8
CCc1cc2c(Nc3ccc(O)cc3)nc(C)nc2s1	5.1	20.9	3.1	2.1	16.6	99.6*
COc1ccccc1NC(=O)Nc1cnccn1	0.5	8.1	-6.2	11.9	5.0	0.9
O=C(NN=Cc1cccnc1)C1CCCN(S(=O)(=O)c2ccccc2)C1 (centres undefined)	1.9	·	·	·	·	·
Cc1ccc(N=Nc2ccc(O)cc2)c(Br)c1	7.6	-10.4	4.4	14.2	45.0	92.2*
COc1cccc(/C=N/NC(=O)C(=O)Nc2ccccc2OC(F)(F)C(F)F)c1O	·	108.9*	8.7	10.0	17.4	9.1
Cc1onc(-c2ccccc2Cl)c1C(=O)Nc1sc2c(c1C#N)CCC2	2.5	76.7*	-7.3	11.7	25.6	15.5
Nc1cccc(Nc2ccccc2)c1	1.0	8.8	-0.3	13.5	18.5	99.2*
CCN(CC)S(=O)(=O)c1ccc(C(=O)NCC(=O)NN=Cc2ccccc2OC)cc1	0.5	·	·	·	·	·
O=C(NCC1CCCCC1)c1cccc(-c2ccc(O)cc2)c1	3.8	27.0	16.5	15.0	28.8	82.5*
CN1CCN(c2nc(Nc3ccc(F)cc3)nc(Nc3ccc(F)cc3)n2)CC1	2.9	20.1	-0.3	13.3	33.0	90.8*
Oc1ccc(/C=N/Nc2ccc(Cl)nn2)cc1O	·	·	12.9	10.8	2.0	99.5*
Cn1c(N)c(C(=O)CSc2nnc(-c3ccccc3F)n2N)c(=O)n(C)c1=O	4.0	-4.1	1.3	·	-20.1	-3.1
Cc1ccc(S(=O)(=O)NN=Cc2ccc(OS(=O)(=O)c3ccc(C)c([N+](=O)[O-])c3)cc2)cc1	6.4	·	·	·	·	·
Cc1ccc(-c2nc(CS(=O)CC(=O)NCCCc3ccccc3)c(C)o2)cc1 (centres undefined)	4.6	-8.3	0.1	0.4	-7.7	98.2*
CCC(C)C(C)=NNC(=O)c1cn(-c2ccccc2)nc1-c1ccccc1 (centres undefined)	0.6	·	·	·	·	·
COc1cc(N)ccc1NC(=O)c1cccs1	1.2	-1.1	-3.2	17.7	-4.8	98.8*
Cc1n[nH]c(=S)n(N=Cc2ccccn2)c1=O	2.0	·	·	·	·	·
Cc1ccc(OCC(=O)NN=C/C=C/c2ccco2)cc1C	8.3	·	·	·	·	·
Cc1cnc(NC(=O)CSc2nc3ccccc3s2)s1	2.6	-3.3	-7.4	4.2	13.1	·
c1ccc2c(c1)nc1n2CCS1	3.5	6.9	-1.5	10.1	4.3	-2.1
